Measurements: paper PMC4310013 (Chemical Science, 2014)
“Also recorded” adds a separate entry of the source.

Tests used:
[1] = Pharmacokinetic studies in C57BL/6 mice; assay type: in vivo; conditions: male, C57BL/6, mouse, brain, intraperitoneal
[2] = Brain tissue binding assay; assay type: in vitro ADME
[3] = test system: mouse forebrain primary neuronal cultures; test: Neuronal histone acetylation assay; assay type: cell-based; conditions: 10 μM, 24 h, relative to vehicle
How it was run: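 Primary mouse forebrain neurons were treated on culture day 13 for 24 h at 10 μM, then formaldehyde-fixed. They were stained with anti-AcH3K9 or anti-AcH4K12 and a green fluorescent secondary, and fluorescence was read by microcytometer. Read-out was the percentage of cells above a baseline threshold set in DMSO-treated cells. Two experiments in triplicate from separate dissections and cultures.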

CK-p25 mice [4] = test: Context-dependent fear conditioning in CK-p25 mice; assay type: in vivo, mouse; conditions: 1 mg/kg i.p. daily for 10 days
How it was run: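 CK-p25 male mice induced at 3 months of age for 6 weeks for forebrain p25 expression; p25-lacking heterozygous littermates as controls. Test compound in 5% DMSO, then 30% Cremophor/65% saline, given i.p. daily for 10 days before behaviour; vehicle without compound. Training: 3 min habituation, two 2 s 0.8 mA shocks 30 s apart, 15 s more. Freezing scored on 3 min context re-exposure 24 h later. Mean ± SEM; ANOVA/Tukey or one-tailed t test.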

[5] = test system: hippocampal CA1 neurons of CK-p25 mice; test: Immunohistochemistry of H4K12 acetylation in hippocampal CA1 neurons; assay type: in vivo, mouse; conditions: after 10 day treatment, compared to vehicle treated group
How it was run: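 Hippocampal tissue from CK-p25 mice given test compound or vehicle i.p. daily for 10 days. Coronal 40 μm slices were permeabilised in 0.1% Triton X-100, blocked, and incubated overnight with acetyl-histone antibody in 0.3% Triton X-100/10% FBS in PBS. Fluorescent secondary and Hoechst nuclear stain followed. Confocal images at identical settings. Mean signal in 20–40 non-apoptotic cells per condition was scored blind. Mean ± SEM.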

CK-p25 mice [6] = test: Tolerability on daily dosing in CK-p25 mice; assay type: in vivo, mouse
How it was run: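 Induced CK-p25 mice were given test compound i.p. daily for 10 days, dissolved in 5% DMSO then diluted in 30% Cremophor/65% physiological saline and prepared immediately before injection. Mortality and toxicity were noted over the treatment period.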

[7] = test system: wild-type male C57BL/6 mice; test: Tolerability on daily dosing in wild-type mice; assay type: in vivo, mouse; conditions: 30 mg/kg daily for 10 consecutive days

SMILES: Nc1ccc(-c2ccncc2)cc1NC(=O)N1CCCC1 [BRD6688]
- Kp [1]: 0.26
- fraction unbound [2]: 0.54
- AcH3K9 acetylation change [3]: significant increases
- AcH4K12 acetylation change [3]: significant increases
- contextual fear conditioning, freezing (CK-p25 mice [4]): rescued the memory defects; also recorded: restored the freezing response to normal levels
- H4K12 acetylation in hippocampal CA1 neurons [5]: increased H4K12 acetylation
- toxicity (CK-p25 mice [6]; 1 mg/kg, CK-p25 mice): No toxicity was observed
- mortality (CK-p25 mice [6]; 10 mg/kg, over 10 day treatment, single study, unknown cause): 5 out of 10
- toxicity [7]: No toxicity was observed

SMILES: CC(=O)NC1CCN(C(=O)Nc2cc(-c3cccs3)ccc2N)CC1 [BRD3227]
- Kp [1]: 0.01
